Assay results reported in ChEMBL document CHEMBL1149614, “Exomethylene pyranonucleosides: efficient synthesis and biological evaluation of 1-(2,3,4-trideoxy-2-methylene-beta-d-glycero-hex-3-enopyranosyl)thymine” (Bioorg Med Chem, 2007).

How the values were obtained:
[1] = Selectivity index, ratio of CC50 for rhesus monkey MA104 cells to IC50 for Rotavirus RF; type: functional
H4 = test: Cytotoxicity against human H4 cells after 72 hrs; type: functional; conditions: H4, 72 h
How it was run: (§1)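 H4 or Caco-2 cells (6 × 10⁶ per plate) treated with 3-fold serial dilutions from 0.5 mg/mL and held 72 h at 37 °C in a humidified incubator. Results are mean % of treated (n = 2) versus control (n = 24) absorbance.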

Rotavirus [2] = test: Antiviral activity against Rotavirus RF in rhesus monkey MA104 cells assessed as inhibition of infectivity following virus attachment after 72 hrs; type: functional, organism-based; conditions: MA104, 72 h
How it was run: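 Monolayers infected with rotavirus RF for 1 h at 37 °C in 5% CO2, then washed with unsupplemented DMEM and immediately given 3-fold serial dilutions from 0.5 mg/mL. Results are mean % of virus-only control absorbance (n = 6).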

[3] = Tumor selectivity index, ratio of CC50 for human H4 cells to CC50 for human Caco-2 cells; type: functional
How it was run: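 Ratio of 72 h crystal-violet CC50 in H4 cells to CC50 in Caco-2 cells.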

Caco-2 [4] = test: Cytotoxicity against human Caco-2 cells after 72 hrs; type: functional; conditions: Caco-2, 72 h; how it was run: as §1
Caco-2 [5] = test: Growth inhibition of human Caco-2 cells after 10 days; type: functional, cell-based; conditions: Caco-2, 240 h
How it was run: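 Caco-2 monolayers in DMEM/10% fetal bovine serum received 3-fold dilutions from 0.5 mg/mL, six wells per compound, for 10 days at 37 °C, humidified. Colonies counted in each well. Results are mean % colony number of treated (n = 2) versus control (n = 24) wells.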

[6] = Cytotoxicity against rhesus monkey MA104 cells after 72 hrs; type: functional; conditions: Macaca mulatta, MA104, 72 h
[7] = Selectivity index, ratio of CC50 for human Caco-2 cells to IC50 for Rotavirus RF; type: functional
Rotavirus [8] = test: Antiviral activity against Rotavirus RF in human Caco-2 cells assessed as neutralization of virus in solution before its attachment after 72 hrs; type: functional, organism-based; conditions: Caco-2, 72 h
How it was run: (§2)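 Threefold dilutions from 0.5 mg/mL were co-incubated with rotavirus RF in trypsin-supplemented DMEM for 12 h at 37 °C, 5% CO2, before infecting monolayers. Results are mean % of virus-only control (n = 6) for each dilution. IC50 taken from the concentration–effect curve.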

[9] = Selectivity index, ratio of CC50 for rhesus monkey MA104 cells to IC50 for Rotavirus RF after attachment to MA104 cells
[10] = Tumor selectivity index, ratio of CC50 for human H4 cells to CC50 for rhesus monkey MA104 cells; type: functional
Rotavirus [11] = test: Antiviral activity against Rotavirus RF infected in rhesus monkey MA104 cells assessed as neutralization of virus in solution before its attachment after 72 hrs; type: functional, organism-based; conditions: MA104, 72 h; how it was run: as §2

Structure (SMILES): C=C1[C@@H](O)[C@@H](O)[C@@H](CO)O[C@H]1n1cc(C)c(=O)[nH]c1=O
- Ratio CC50/IC50 [1]: 85.8
- CC50 (H4): 1760 µM
- IC50 (Rotavirus [2]): 7.03 µM
- Ratio [3]: 24.9
- CC50 (Caco-2 [4]): 70.4 µM
- IC50 (Caco-2 [5]): 21.1 µM
- CC50 [6]: 211 µM
- Ratio CC50/IC50 [7]: 28.61
- IC50 (Rotavirus [8]): 2.46 µM
- Ratio CC50/IC50 [9]: 30.03
- Ratio [10]: 8.3
- IC50 (Rotavirus [11]): 2.46 µM

Structure (SMILES): Cc1cn([C@@H]2O[C@H](CO)[C@H](O)[C@H](O)C2=O)c(=O)[nH]c1=O
- Ratio CC50/IC50 [1]: 85.9
- CC50 (H4): 1750 µM
- IC50 (Rotavirus [2]): 6.98 µM
- Ratio [3]: 25
- CC50 (Caco-2 [4]): 69.9 µM
- IC50 (Caco-2 [5]): 0.7 µM
- CC50 [6]: 210 µM
- Ratio CC50/IC50 [7]: 28.65
- IC50 (Rotavirus [8]): 2.44 µM
- Ratio CC50/IC50 [9]: 30.03
- Ratio [10]: 8.3
- IC50 (Rotavirus [11]): 2.44 µM

Structure (SMILES): C=C1C=C[C@@H](CO)O[C@H]1n1cc(C)c(=O)[nH]c1=O
- CC50 (H4): 2.8 µM
- IC50 (Rotavirus [2]): 79.9 µM
- Ratio [3]: 0.0014
- CC50 (Caco-2 [4]): 2000 µM
- IC50 (Caco-2 [5]): 79.9 µM
- CC50 [6]: 480 µM
- Ratio CC50/IC50 [9]: 5.99
- Ratio [10]: 0.0058

Structure (SMILES): C=C1C=C[C@@H](COC(c2ccccc2)(c2ccccc2)c2ccccc2)O[C@H]1n1cc(C)c(=O)[nH]c1=O
- CC50 (H4): 40.6 µM
- IC50 (Rotavirus [2]): 4.06 µM
- Ratio [3]: 0.04
- CC50 (Caco-2 [4]): 1020 µM
- IC50 (Caco-2 [5]): 0.4 µM
- CC50 [6]: 244 µM
- Ratio CC50/IC50 [9]: 60
- Ratio [10]: 0.16

Structure (SMILES): O=c1[nH]cc(F)c(=O)[nH]1 [FLUOROURACIL]
- CC50 (H4): 3840 µM
- Ratio [3]: 10
- CC50 [6]: 231 µM
- Ratio [10]: 16.67

Structure (SMILES): Cc1cn([C@H]2C[C@H](N=[N+]=[N-])[C@@H](CO)O2)c(=O)[nH]c1=O [ZIDOVUDINE]
- Ratio CC50/IC50 [1]: 3.01
- IC50 (Rotavirus [2]): 22.4 µM
- Ratio CC50/IC50 [7]: 0.75
- Ratio CC50/IC50 [9]: 10.03
- IC50 (Rotavirus [11]): 74.6 µM
